# Tested on: Staphylococcus aureus
# Experiment: Antibacterial activity against Staphylococcus aureus ATTC 25923 after 3 to 4 days by serial plate dilution method
# Format: functional
# Details: not given
# How it was run: (§1)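 Serial dilutions in Mueller-Hinton broth in tubes, pH adjusted to 5.0 with phosphate buffer. Inoculated with a standardized bacterial suspension and incubated 16–18 h at 37 °C. MIC is the lowest concentration with no visible growth, tested over 6.25–100 µg/mL. Zones come from an agar well diffusion assay: compounds in DMSO are added to wells in seeded agar, DMSO control, triplicate plates, 37 °C for 3–4 days, inhibition zone diameter in mm.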
row,SMILES,diameter of the inhibition zone (DIZ) [mm]
1,COc1ccc2nc(C)cc(-n3cc(CNC4CC4)nn3)c2c1,16
2,COc1ccc2nc(C)cc(-n3cc(CNC4CCCC4)nn3)c2c1,12
3,COc1ccc2nc(C)cc(-n3cc(CN(C)C)nn3)c2c1,16
4,CCN(CC)Cc1cn(-c2cc(C)nc3ccc(OC)cc23)nn1,12

# Same assay, conditions: Staphylococcus aureus, ATTC 25923
row,SMILES,MIC [µg/mL]
1,COc1ccc2nc(C)cc(-n3cc(CNC4CC4)nn3)c2c1,6.25
2,COc1ccc2nc(C)cc(-n3cc(CNC4CCCC4)nn3)c2c1,6.25
3,COc1ccc2nc(C)cc(-n3cc(CN(C)C)nn3)c2c1,6.25
4,CCN(CC)Cc1cn(-c2cc(C)nc3ccc(OC)cc23)nn1,6.25

# Tested on: Escherichia coli
# Experiment: Antibacterial activity against Escherichia coli ATTC 25922 after 3 to 4 days by serial plate dilution method
# Format: functional
# Details: not given
# How it was run: as §1
row,SMILES,diameter of the inhibition zone (DIZ) [mm]
1,COc1ccc2nc(C)cc(-n3cc(CNC4CC4)nn3)c2c1,16
2,COc1ccc2nc(C)cc(-n3cc(CNC4CCCC4)nn3)c2c1,12
3,COc1ccc2nc(C)cc(-n3cc(CN(C)C)nn3)c2c1,14
4,CCN(CC)Cc1cn(-c2cc(C)nc3ccc(OC)cc23)nn1,14

# Same assay, conditions: Escherichia coli, ATTC 25922
row,SMILES,MIC [µg/mL]
1,COc1ccc2nc(C)cc(-n3cc(CNC4CC4)nn3)c2c1,6.25
2,COc1ccc2nc(C)cc(-n3cc(CNC4CCCC4)nn3)c2c1,6.25
3,COc1ccc2nc(C)cc(-n3cc(CN(C)C)nn3)c2c1,6.25
4,CCN(CC)Cc1cn(-c2cc(C)nc3ccc(OC)cc23)nn1,6.25

# Tested on: Pseudomonas aeruginosa
# Experiment: Antibacterial activity against Pseudomonas aeruginosa ATCC 27853 after 3 to 4 days by serial plate dilution method
# Format: functional
# Details: not given
# How it was run: as §1
row,SMILES,diameter of the inhibition zone (DIZ) [mm]
1,COc1ccc2nc(C)cc(-n3cc(CNC4CC4)nn3)c2c1,12
2,COc1ccc2nc(C)cc(-n3cc(CNC4CCCC4)nn3)c2c1,12
3,COc1ccc2nc(C)cc(-n3cc(CN(C)C)nn3)c2c1,14
4,CCN(CC)Cc1cn(-c2cc(C)nc3ccc(OC)cc23)nn1,12

# Same assay, conditions: Pseudomonas aeruginosa, ATCC 27853
row,SMILES,MIC [µg/mL]
1,COc1ccc2nc(C)cc(-n3cc(CNC4CC4)nn3)c2c1,6.25
2,COc1ccc2nc(C)cc(-n3cc(CNC4CCCC4)nn3)c2c1,6.25
3,COc1ccc2nc(C)cc(-n3cc(CN(C)C)nn3)c2c1,6.25
4,CCN(CC)Cc1cn(-c2cc(C)nc3ccc(OC)cc23)nn1,6.25

# Tested on: Klebsiella pneumoniae
# Experiment: Antibacterial activity against recultured Klebsiella pneumoniae after 3 to 4 days by serial plate dilution method
# Format: functional
# Details: not given
# How it was run: as §1
row,SMILES,diameter of the inhibition zone (DIZ) [mm]
1,COc1ccc2nc(C)cc(-n3cc(CNC4CC4)nn3)c2c1,18
2,COc1ccc2nc(C)cc(-n3cc(CNC4CCCC4)nn3)c2c1,14
3,COc1ccc2nc(C)cc(-n3cc(CN(C)C)nn3)c2c1,16
4,CCN(CC)Cc1cn(-c2cc(C)nc3ccc(OC)cc23)nn1,12

# Same assay, conditions: Klebsiella pneumoniae
row,SMILES,MIC [µg/mL]
1,COc1ccc2nc(C)cc(-n3cc(CNC4CC4)nn3)c2c1,6.25
2,COc1ccc2nc(C)cc(-n3cc(CNC4CCCC4)nn3)c2c1,6.25
3,COc1ccc2nc(C)cc(-n3cc(CN(C)C)nn3)c2c1,6.25
4,CCN(CC)Cc1cn(-c2cc(C)nc3ccc(OC)cc23)nn1,6.25

# Tested on: Streptococcus pyogenes
# Experiment: Antibacterial activity against Streptococcus pyogenes after 3 to 4 days by serial plate dilution method
# Format: functional
# Details: not given
# How it was run: as §1
row,SMILES,diameter of the inhibition zone (DIZ) [mm]
1,COc1ccc2nc(C)cc(-n3cc(CNC4CC4)nn3)c2c1,12
2,COc1ccc2nc(C)cc(-n3cc(CNC4CCCC4)nn3)c2c1,12
3,COc1ccc2nc(C)cc(-n3cc(CN(C)C)nn3)c2c1,14
4,CCN(CC)Cc1cn(-c2cc(C)nc3ccc(OC)cc23)nn1,14

# Same assay, conditions: Streptococcus pyogenes
row,SMILES,MIC [µg/mL]
1,COc1ccc2nc(C)cc(-n3cc(CNC4CC4)nn3)c2c1,6.25
2,COc1ccc2nc(C)cc(-n3cc(CNC4CCCC4)nn3)c2c1,6.25
3,COc1ccc2nc(C)cc(-n3cc(CN(C)C)nn3)c2c1,6.25
4,CCN(CC)Cc1cn(-c2cc(C)nc3ccc(OC)cc23)nn1,6.25

# Tested on: Aspergillus flavus
# Experiment: Antifungal activity against Aspergillus flavus NCIM 524 after 3 to 4 days by serial plate dilution method
# Format: functional
# Details: not given
# How it was run: (§2)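 Sabouraud agar made from peptone, glucose and agar in water, pH 5.7. Fungal spores suspended in normal saline and used to lawn the plates, which were dried 1 h at 37 °C. Wells punched and compounds added in DMSO, with a DMSO solvent control. Triplicate plates held at 37 °C for 3–4 days. Read-out is inhibition zone diameter.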
row,SMILES,diameter of the inhibition zone (DIZ) [mm]
1,COc1ccc2nc(C)cc(-n3cc(CNC4CC4)nn3)c2c1,14
2,COc1ccc2nc(C)cc(-n3cc(CNC4CCCC4)nn3)c2c1,10
3,COc1ccc2nc(C)cc(-n3cc(CN(C)C)nn3)c2c1,12
4,CCN(CC)Cc1cn(-c2cc(C)nc3ccc(OC)cc23)nn1,11

# Same assay, conditions: Aspergillus flavus, NCIM 524
row,SMILES,MIC [µg/mL]
1,COc1ccc2nc(C)cc(-n3cc(CNC4CC4)nn3)c2c1,6.25
2,COc1ccc2nc(C)cc(-n3cc(CNC4CCCC4)nn3)c2c1,6.25
3,COc1ccc2nc(C)cc(-n3cc(CN(C)C)nn3)c2c1,6.25
4,CCN(CC)Cc1cn(-c2cc(C)nc3ccc(OC)cc23)nn1,12.5

# Tested on: Aspergillus fumigatus
# Experiment: Antifungal activity against Aspergillus fumigatus NCIM 902 after 3 to 4 days by serial plate dilution method
# Format: functional
# Details: not given
# How it was run: as §2
row,SMILES,diameter of the inhibition zone (DIZ) [mm]
1,COc1ccc2nc(C)cc(-n3cc(CNC4CC4)nn3)c2c1,18
2,COc1ccc2nc(C)cc(-n3cc(CNC4CCCC4)nn3)c2c1,14
3,COc1ccc2nc(C)cc(-n3cc(CN(C)C)nn3)c2c1,16
4,CCN(CC)Cc1cn(-c2cc(C)nc3ccc(OC)cc23)nn1,10

# Same assay, conditions: Aspergillus fumigatus, NCIM 902
row,SMILES,MIC [µg/mL]
1,COc1ccc2nc(C)cc(-n3cc(CNC4CC4)nn3)c2c1,6.25
2,COc1ccc2nc(C)cc(-n3cc(CNC4CCCC4)nn3)c2c1,6.25
3,COc1ccc2nc(C)cc(-n3cc(CN(C)C)nn3)c2c1,6.25
4,CCN(CC)Cc1cn(-c2cc(C)nc3ccc(OC)cc23)nn1,12.5

# Tested on: Talaromyces marneffei
# Experiment: Antifungal activity against recultured Penicillium marneffei after 3 to 4 days by serial plate dilution method
# Format: functional
# Details: not given
# How it was run: as §2
row,SMILES,diameter of the inhibition zone (DIZ) [mm]
1,COc1ccc2nc(C)cc(-n3cc(CNC4CC4)nn3)c2c1,18
2,COc1ccc2nc(C)cc(-n3cc(CNC4CCCC4)nn3)c2c1,10
3,COc1ccc2nc(C)cc(-n3cc(CN(C)C)nn3)c2c1,18
4,CCN(CC)Cc1cn(-c2cc(C)nc3ccc(OC)cc23)nn1,<10

# Same assay, conditions: Talaromyces marneffei
row,SMILES,MIC [µg/mL]
1,COc1ccc2nc(C)cc(-n3cc(CNC4CC4)nn3)c2c1,6.25
2,COc1ccc2nc(C)cc(-n3cc(CNC4CCCC4)nn3)c2c1,6.25
3,COc1ccc2nc(C)cc(-n3cc(CN(C)C)nn3)c2c1,6.25
4,CCN(CC)Cc1cn(-c2cc(C)nc3ccc(OC)cc23)nn1,25

# Tested on: Trichophyton mentagrophytes
# Experiment: Antifungal activity against recultured Trichophyton mentagrophytes after 3 to 4 days by serial plate dilution method
# Format: functional
# Details: not given
# How it was run: as §2
row,SMILES,diameter of the inhibition zone (DIZ) [mm]
1,COc1ccc2nc(C)cc(-n3cc(CNC4CC4)nn3)c2c1,15
2,COc1ccc2nc(C)cc(-n3cc(CNC4CCCC4)nn3)c2c1,10
3,COc1ccc2nc(C)cc(-n3cc(CN(C)C)nn3)c2c1,10
4,CCN(CC)Cc1cn(-c2cc(C)nc3ccc(OC)cc23)nn1,10

# Same assay, conditions: Trichophyton mentagrophytes
row,SMILES,MIC [µg/mL]
1,COc1ccc2nc(C)cc(-n3cc(CNC4CC4)nn3)c2c1,6.25
2,COc1ccc2nc(C)cc(-n3cc(CNC4CCCC4)nn3)c2c1,6.25
3,COc1ccc2nc(C)cc(-n3cc(CN(C)C)nn3)c2c1,6.25
4,CCN(CC)Cc1cn(-c2cc(C)nc3ccc(OC)cc23)nn1,12.5

# Tested on: Candida albicans
# Experiment: Antifungal activity against Candida albicans after 3 to 4 days by serial plate dilution method
# Format: functional
# Details: not given
# How it was run: as §2
row,SMILES,diameter of the inhibition zone (DIZ) [mm]
1,COc1ccc2nc(C)cc(-n3cc(CNC4CC4)nn3)c2c1,13
2,COc1ccc2nc(C)cc(-n3cc(CNC4CCCC4)nn3)c2c1,10
3,COc1ccc2nc(C)cc(-n3cc(CN(C)C)nn3)c2c1,10
4,CCN(CC)Cc1cn(-c2cc(C)nc3ccc(OC)cc23)nn1,11

# Same assay, conditions: Candida albicans
row,SMILES,MIC [µg/mL]
1,COc1ccc2nc(C)cc(-n3cc(CNC4CC4)nn3)c2c1,6.25
2,COc1ccc2nc(C)cc(-n3cc(CNC4CCCC4)nn3)c2c1,6.25
3,COc1ccc2nc(C)cc(-n3cc(CN(C)C)nn3)c2c1,6.25
4,CCN(CC)Cc1cn(-c2cc(C)nc3ccc(OC)cc23)nn1,12.5
